Source: ChEMBL document CHEMBL3046415, “Improved microwave-mediated synthesis of 3-(3-aryl-1,2,4-oxadiazol-5-yl)propionic acids and their larvicidal and fungal growth inhibitory properties” (2009)
Activity calls are given as the source filed them. No cut-off for these calls is given here.

Tests used:
Assay type in all cases: functional
[1] = test system: Fusarium verticillioides; assay: Antifungal activity against Fusarium verticillioides assessed as growth inhibition at 2 ug/ml after 48 hr by disk diffusion test
Summary of the method: (§1)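 Strains from a university mycology culture collection, grown on PDA at 28 °C for 8–15 d until plates were covered. Mycelial disks ([…]) were cut from colony edges and placed on test plates. Ethylene glycol served as negative control. Plates were incubated at 28 °C for up to 72 h in triplicate. Percent inhibition was calculated from reduction in growth diameter.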

[2] = test system: Fusarium verticillioides; assay: Antifungal activity against Fusarium verticillioides assessed as growth inhibition at 2 ug/ml after 72 hr by disk diffusion test; summary of the method: as §1
[3] = test system: Fusarium lateritium; assay: Antifungal activity against Fusarium lateritium assessed as growth inhibition at 2 ug/ml after 72 hr by disk diffusion test; details: read-out: GI; summary of the method: as §1
[4] = test system: Fusarium decemcellulare; assay: Antifungal activity against Fusarium decemcellulare assessed as growth inhibition at 2 ug/ml after 72 hr by disk diffusion test; details: read-out: GI; summary of the method: as §1
[5] = test system: Fusarium solani; assay: Antifungal activity against Fusarium solani assessed as growth inhibition at 2 ug/ml after 72 hr by disk diffusion test; details: read-out: GI; summary of the method: as §1

SMILES	growth inhibition (GI) [1]	growth inhibition (GI) [2]	inhibition of growth at 2 µg/mL [3]	inhibition of growth at 2 µg/mL [4]	inhibition of growth at 2 µg/mL [5]	inhibition of growth at 2 µg/mL ([1]; read-out: GI)	inhibition of growth at 2 µg/mL ([2]; read-out: GI)
O=C(O)CCc1nc(-c2ccc(Br)cc2)no1	Active	inactive					
COc1ccc(-c2noc(CCC(=O)O)n2)cc1	Active	inactive	45.8%	52.8%			
Cc1cccc(-c2noc(CCC(=O)O)n2)c1	Active	inactive					
Cc1ccc(-c2noc(CCC(=O)O)n2)cc1	Active	inactive					
O=C(O)CCc1nc(-c2ccc(Cl)cc2)no1	Active	inactive		66%	59.7%		
O=C(O)CCc1nc(-c2ccc(F)cc2)no1	Active	inactive	43%				
Cc1ccccc1-c1noc(CCC(=O)O)n1	Active	inactive					
O=C(O)CCc1nc(-c2ccc([N+](=O)[O-])cc2)no1	Active	inactive					
O=C(O)CCc1nc(-c2ccccc2)no1						52.8%	52.8%
